For experiment [1], the target named is T1, SIRT6 (Homo sapiens, UniProt Q8N6T7). The experiment is described as follows: Fluor de Lys. It counts as biochemical. The method, boiled down:
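Recombinant SIRT6 was expressed in E. coli BL21 in LB with 100 μg/mL ampicillin at 37 °C. Expression was induced with 0.5 mmol/L IPTG at OD600 0.8, then grown 18 h at 16 °C and purified by an earlier method.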

Experiment [2] has as its target T1, SIRT6. The experiment is described as follows: In vitro nucleosome deacetylation assay. The format is biochemical. Conditions: 10 mmol/L, H3K9Ac and H3K18Ac, Western blot. The method, boiled down: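 Nucleosomes were isolated from HeLa cells and deacetylated in vitro by SIRT6 in the presence of NAD+. H3K9Ac and H3K18Ac were detected by Western blot.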
In general terms: A western blot detects proteins with antibodies after separation by electrophoresis.

Data on two compounds can be found in paper PMC8897208 (Acta Pharmaceutica Sinica. B, 2021).

The structures appear in SMILES notation.

T1 sequence (Q8N6T7 whole entry): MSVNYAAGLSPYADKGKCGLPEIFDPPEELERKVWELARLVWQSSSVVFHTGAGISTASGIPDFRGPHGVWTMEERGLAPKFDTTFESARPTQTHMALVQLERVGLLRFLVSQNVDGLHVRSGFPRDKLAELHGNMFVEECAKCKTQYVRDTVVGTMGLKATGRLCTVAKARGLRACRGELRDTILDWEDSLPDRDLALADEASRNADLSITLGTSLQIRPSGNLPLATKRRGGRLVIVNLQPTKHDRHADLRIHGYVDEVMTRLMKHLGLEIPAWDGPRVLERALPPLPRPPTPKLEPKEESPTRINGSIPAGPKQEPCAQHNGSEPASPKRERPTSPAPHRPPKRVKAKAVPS

Compound `Nc1nonc1-n1cc(C(=O)N/N=C/c2ccccc2O)nn1` [JYQ-1] came in with an IC50 against SIRT6 [1] of 26.8 µM. In addition, the “inhibition ratio at 50 μmol/L” value on SIRT6 [1] (FDL assay, substrate Ac-RHKK-Ac-AMC, 50 μmol/L compound) is 64.18%. Take `NC(=O)c1cccnc1` [nicotinamide, reference compound]: the “inhibition of SIRT6 deacetylation on nucleosomes” value on SIRT6 [2] is listed as “weak inhibition”.

One may read the IC50 as the concentration at which inhibition is half-maximal. The low end stands for greater potency, the high end for weaker potency.
